≈ marks a conversion by molar mass, not a printed value.
Experiments:
[1] = Dissolution test in pH 1.2 and pH 6.8 buffers with 0.2% Tween 80; type: physicochemical; details: 0.2% Tween 80, 37 °C
Outline: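 Crystalline compound or solid dispersion, each equivalent to 2 mg test compound, was stirred at 50 rpm and 37 °C in 100 mL phosphate buffer (pH 1.2 or pH 6.8, each with 0.2% Tween 80). Samples were taken at 5, 10, 20, 30, 60, 120, 180, 240 and 300 min, with medium replaced at 37 °C. Samples were filtered (0.45 µm) and analysed by the 424 nm HPLC method.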

[2] = Apparent solubility measurement in deionised water; type: physicochemical; details: 37 °C, thermodynamic from solid
Outline: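 Excess crystalline test compound or its 1:10 solid dispersion was shaken in deionised water at 50 strokes/min and 37 °C for 24 h, then filtered (0.45 µm). Concentration was measured by HPLC: C18 column, 2% glacial acetic acid:methanol (23:77 v/v) at 1 mL/min, detection at 424 nm. Measured in triplicate.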

[3] = Particle size analysis of micelles by dynamic light scattering; type: physicochemical; details: in water, DLS
Outline: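 Carrier glycoside alone or the solid dispersion powder was dispersed in deionised water and sonicated for 2 min. Volumetric size distribution was measured by dynamic light scattering, and the mean size was taken from 3 replicates.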

[4] = ref [19], cited from earlier work
[5] = above the CMC, previous studies; ref [16–18]; cited from earlier work

## COc1cc(/C=C/C(=O)CC(=O)/C=C/c2ccc(O)c(OC)c2)ccc1O [CUR, Curcumin]
[1]; pH 1.2 buffer, in 300 min
  CUR released: 22%
[1]; pH 6.8 buffer
  Dissolution rate (in words): slow dissolution rate
[2]
  solubility at 24 h: 0.25 µg/mL (≈ 0.679 µM)
[3]
  Micelle size (diameter): ~ 154 nm

## COc1cc(C2Oc3cc([C@H]4Oc5cc(O)cc(O)c5C(=O)[C@@H]4O)ccc3OC2CO)ccc1O (stereo partly drawn) [silybin]
[4]
  Fold increment of silybin water solubility by Mog-V: 2000 fold
[4]; silybin alone
  Water solubility of silybin: 1 µg/mL
[4]; solid dispersion of silybin in Mog-V dissolved in water
  Water solubility of silybin with Mog-V: 2000 µg/mL

## α-Glucosyl Stevia [Stevia-G]
[5]
  Aggregation number: 12

## α-Glycosyl Rutin [Rutin-G]
[5]
  Aggregation number: 4

— paper PMC9968502 (International Journal of Nanomedicine, 2023)
